From paper PMC9050161 (RSC Advances, 2020)

Key:
[1] = biological target: UGT1A8 (Homo sapiens, UniProt Q9HAW9); assay: Inhibition of UGT1A8; assay type: biochemical; conditions: PI-103 1, 10 and 100 μM
In short: (§1)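 Recombinant human UGTs screened with probe substrates: β-estradiol for UGT1A1, propofol for 1A9, and 4-methylumbelliferone for 1A3, 1A6, 1A7, 1A8, 1A10, 2B4, 2B7, 2B10, 2B15 and 2B17. Incubated at 37 °C without (control) or with test compound at 1, 10 or 100 μM. Glucuronide formation measured relative to control; triplicate.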

[2] = test system: p110γ; conditions: cited from earlier work
[3] = biological target: UGT1A1 (Homo sapiens, UniProt P22309); assay: Inhibition of UGT1A1; assay type: biochemical; conditions: PI-103 1, 10 and 100 μM
In short: as §1

[4] = biological target: CYP2E1 (Homo sapiens, UniProt P05181); assay: Inhibition of CYP2E1; assay type: biochemical
CYP2E1, sequence (P05181 whole entry): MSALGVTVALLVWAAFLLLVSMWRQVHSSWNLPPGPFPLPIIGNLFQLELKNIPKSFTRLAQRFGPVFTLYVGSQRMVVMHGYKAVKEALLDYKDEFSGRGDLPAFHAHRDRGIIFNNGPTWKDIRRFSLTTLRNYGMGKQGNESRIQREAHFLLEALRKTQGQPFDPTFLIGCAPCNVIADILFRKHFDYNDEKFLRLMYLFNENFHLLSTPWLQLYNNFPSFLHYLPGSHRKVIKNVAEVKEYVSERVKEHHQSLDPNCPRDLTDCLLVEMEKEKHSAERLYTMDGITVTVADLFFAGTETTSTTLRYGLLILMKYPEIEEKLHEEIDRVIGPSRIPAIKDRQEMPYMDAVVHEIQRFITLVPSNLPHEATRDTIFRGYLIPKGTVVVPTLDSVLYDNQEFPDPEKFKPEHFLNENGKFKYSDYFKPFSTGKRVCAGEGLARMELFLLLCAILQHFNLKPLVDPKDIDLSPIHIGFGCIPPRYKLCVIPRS
In short: (§2)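 Recombinant human CYPs at 0.1 mg mL−1 protein, each with its probe substrate near Km: coumarin 100 μM (2A6), bupropion 100 μM (2B6), paclitaxel 60 μM (2C8), tolbutamide 200 μM (2C9), mephenytoin 100 μM (2C19), chlorzoxazone 200 μM (2E1). Incubated at 37 °C with or without test compound at 1, 10 or 100 μM. UHPLC-TQD-MS read-out; triplicate.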

[5] = biological target: CYP2C9 (Homo sapiens, UniProt P11712); assay: Inhibition of CYP2C9; assay type: biochemical
CYP2C9, sequence (P11712 whole entry): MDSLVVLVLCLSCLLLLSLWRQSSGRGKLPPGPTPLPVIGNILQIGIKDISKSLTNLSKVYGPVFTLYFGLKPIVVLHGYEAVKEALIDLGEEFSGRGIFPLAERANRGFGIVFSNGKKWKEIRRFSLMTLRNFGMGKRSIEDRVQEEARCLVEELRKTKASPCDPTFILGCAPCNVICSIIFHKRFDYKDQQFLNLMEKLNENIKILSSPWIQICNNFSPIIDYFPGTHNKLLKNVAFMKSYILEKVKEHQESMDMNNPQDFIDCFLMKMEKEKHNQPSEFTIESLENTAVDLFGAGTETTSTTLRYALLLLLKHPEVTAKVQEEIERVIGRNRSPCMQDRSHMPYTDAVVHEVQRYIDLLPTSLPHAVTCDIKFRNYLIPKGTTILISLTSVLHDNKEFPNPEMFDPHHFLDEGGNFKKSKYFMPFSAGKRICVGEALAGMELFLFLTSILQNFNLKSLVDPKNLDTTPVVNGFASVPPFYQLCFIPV
In short: as §2

[6] = test system: p110δ; conditions: cited from earlier work
[7] = biological target: UGT1A6 (Homo sapiens, UniProt P19224); assay: Inhibition of UGT1A6; assay type: biochemical
In short: as §1

[8] = biological target: CYP3A5 (Homo sapiens, UniProt P20815); assay: Inhibition of CYP3A5; assay type: biochemical; conditions: PI-103 1, 10 and 100 μM
In short: (§3)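 Recombinant human CYPs at 0.05 mg mL−1 protein, each with its probe substrate near Km: ethoxyresorufin 1 μM (CYP1A1), phenacetin 100 μM (CYP1A2), nifedipine 40 μM (CYP3A4, 3A5). Incubated at 37 °C without (control) or with test compound at 1, 10 and 100 μM. Supernatant analysed by UHPLC-TQD-MS; activity relative to control; triplicate.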

[9] = biological target: CYP3A4 (Homo sapiens, UniProt P08684); assay: Inhibition of CYP3A4; assay type: biochemical; conditions: PI-103 1, 10 and 100 μM
CYP3A4, sequence (P08684 whole entry): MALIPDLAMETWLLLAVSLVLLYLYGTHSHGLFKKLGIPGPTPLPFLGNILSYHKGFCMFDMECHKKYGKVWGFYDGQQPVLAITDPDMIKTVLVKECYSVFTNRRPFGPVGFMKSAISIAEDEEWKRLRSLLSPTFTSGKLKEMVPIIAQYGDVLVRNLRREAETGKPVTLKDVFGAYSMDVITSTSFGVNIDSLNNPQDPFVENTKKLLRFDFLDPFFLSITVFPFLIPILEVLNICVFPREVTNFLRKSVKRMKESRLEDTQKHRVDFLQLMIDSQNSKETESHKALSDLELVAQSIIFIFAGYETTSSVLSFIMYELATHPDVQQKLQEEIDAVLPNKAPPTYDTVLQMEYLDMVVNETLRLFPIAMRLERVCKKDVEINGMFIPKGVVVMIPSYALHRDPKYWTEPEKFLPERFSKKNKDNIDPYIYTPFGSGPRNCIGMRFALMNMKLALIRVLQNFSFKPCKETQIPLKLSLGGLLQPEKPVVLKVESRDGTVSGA
In short: as §3

[10] = biological target: CYP1A1 (Homo sapiens, UniProt P04798); assay: Inhibition of CYP1A1; assay type: biochemical
CYP1A1, sequence (P04798 whole entry): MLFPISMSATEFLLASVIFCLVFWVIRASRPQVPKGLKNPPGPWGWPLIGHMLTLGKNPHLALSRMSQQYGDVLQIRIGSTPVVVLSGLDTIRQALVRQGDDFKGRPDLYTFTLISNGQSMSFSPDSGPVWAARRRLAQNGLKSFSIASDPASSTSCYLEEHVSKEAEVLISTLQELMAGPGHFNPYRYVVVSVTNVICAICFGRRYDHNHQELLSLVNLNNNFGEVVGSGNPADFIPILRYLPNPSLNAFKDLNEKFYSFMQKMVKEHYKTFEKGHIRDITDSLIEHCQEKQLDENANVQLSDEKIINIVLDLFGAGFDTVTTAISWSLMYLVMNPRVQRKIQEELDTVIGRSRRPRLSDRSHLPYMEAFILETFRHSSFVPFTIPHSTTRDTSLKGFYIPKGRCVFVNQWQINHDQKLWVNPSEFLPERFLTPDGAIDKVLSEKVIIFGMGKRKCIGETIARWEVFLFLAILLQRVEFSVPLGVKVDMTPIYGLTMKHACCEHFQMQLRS
In short: as §3

[11] = biological target: BCRP (Homo sapiens, UniProt Q9UNQ0); assay: M2 excretion in HeLa1A9 cells after shRNA knock-down of BCRP; assay type: cell-based
BCRP, sequence (Q9UNQ0 whole entry): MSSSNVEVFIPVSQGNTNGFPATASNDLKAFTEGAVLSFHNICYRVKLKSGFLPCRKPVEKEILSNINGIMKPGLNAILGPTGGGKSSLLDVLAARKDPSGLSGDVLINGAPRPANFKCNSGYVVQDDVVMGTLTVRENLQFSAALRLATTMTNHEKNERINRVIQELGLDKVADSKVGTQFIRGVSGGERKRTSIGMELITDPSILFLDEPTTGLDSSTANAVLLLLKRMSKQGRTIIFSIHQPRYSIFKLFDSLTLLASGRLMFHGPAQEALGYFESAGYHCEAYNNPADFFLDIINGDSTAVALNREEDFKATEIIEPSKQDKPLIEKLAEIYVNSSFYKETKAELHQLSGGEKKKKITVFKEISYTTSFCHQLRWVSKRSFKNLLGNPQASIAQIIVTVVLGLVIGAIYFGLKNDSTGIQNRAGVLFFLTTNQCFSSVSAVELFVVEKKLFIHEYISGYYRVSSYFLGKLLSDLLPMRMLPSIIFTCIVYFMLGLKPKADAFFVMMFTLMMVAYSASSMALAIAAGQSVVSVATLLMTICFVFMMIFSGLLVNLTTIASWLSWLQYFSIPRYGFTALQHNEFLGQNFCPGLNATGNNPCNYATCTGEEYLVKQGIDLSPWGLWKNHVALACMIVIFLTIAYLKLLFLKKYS
In short: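 shRNA plasmid against BCRP, MRP1, MRP3 or MRP4 transfected into UGT1A9-expressing HeLa cells, then exposed to 5 μM test compound in HBSS. Medium sampled at 30–120 min with replacement; cells collected at 120 min. UHPLC gave extracellular and intracellular glucuronide, excretion rate, efflux clearance (excretion rate/intracellular concentration) and fraction metabolized (fmet), each compared with control. Triplicate.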

[12] = biological target: T1, UGT1A7 (Homo sapiens, UniProt Q9HAW7); assay: Inhibition of UGT1A7; assay type: biochemical
T1 sequence (Q9HAW7 26-530): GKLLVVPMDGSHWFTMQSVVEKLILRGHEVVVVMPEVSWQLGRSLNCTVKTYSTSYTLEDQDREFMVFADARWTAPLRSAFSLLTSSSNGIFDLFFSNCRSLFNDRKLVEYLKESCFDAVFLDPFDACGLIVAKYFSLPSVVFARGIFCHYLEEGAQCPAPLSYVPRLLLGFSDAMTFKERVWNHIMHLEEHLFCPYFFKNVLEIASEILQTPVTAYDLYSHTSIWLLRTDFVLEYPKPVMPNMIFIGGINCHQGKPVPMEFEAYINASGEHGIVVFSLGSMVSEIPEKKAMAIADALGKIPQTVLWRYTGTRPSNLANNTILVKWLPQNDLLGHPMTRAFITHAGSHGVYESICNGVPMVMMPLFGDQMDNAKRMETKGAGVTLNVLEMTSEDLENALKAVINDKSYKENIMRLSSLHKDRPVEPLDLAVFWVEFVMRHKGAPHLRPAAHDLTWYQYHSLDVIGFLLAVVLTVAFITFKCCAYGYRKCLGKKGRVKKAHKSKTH
In short: as §1

[13] = test system: normal hematopoietic progenitors; conditions: cited from earlier work
[14] = biological target: UGT2B15 (Homo sapiens, UniProt P54855); assay: Inhibition of UGT2B15; assay type: biochemical; conditions: PI-103 1, 10 and 100 μM
UGT2B15, sequence (P54855 24-530): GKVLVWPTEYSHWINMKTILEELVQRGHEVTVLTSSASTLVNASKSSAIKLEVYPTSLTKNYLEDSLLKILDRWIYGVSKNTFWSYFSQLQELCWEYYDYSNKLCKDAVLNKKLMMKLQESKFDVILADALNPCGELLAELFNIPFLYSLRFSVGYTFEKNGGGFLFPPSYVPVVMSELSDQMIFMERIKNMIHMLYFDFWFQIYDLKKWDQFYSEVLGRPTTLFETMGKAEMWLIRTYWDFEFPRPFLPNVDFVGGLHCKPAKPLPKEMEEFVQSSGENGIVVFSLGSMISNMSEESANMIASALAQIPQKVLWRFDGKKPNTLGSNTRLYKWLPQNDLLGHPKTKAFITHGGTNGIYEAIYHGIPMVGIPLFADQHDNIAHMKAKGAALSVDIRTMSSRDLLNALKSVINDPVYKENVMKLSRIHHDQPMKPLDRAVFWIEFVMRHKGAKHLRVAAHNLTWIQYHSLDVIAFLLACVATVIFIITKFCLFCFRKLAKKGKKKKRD
In short: as §1

[15] = biological target: CYP2A6 (Homo sapiens, UniProt P11509); assay: Inhibition of CYP2A6; assay type: biochemical; conditions: PI-103 1, 10 and 100 μM
In short: as §2

[16] = biological target: UGT1A9 (Homo sapiens, UniProt O60656); assay: Inhibition of UGT1A9; assay type: biochemical
UGT1A9, sequence (O60656 26-530): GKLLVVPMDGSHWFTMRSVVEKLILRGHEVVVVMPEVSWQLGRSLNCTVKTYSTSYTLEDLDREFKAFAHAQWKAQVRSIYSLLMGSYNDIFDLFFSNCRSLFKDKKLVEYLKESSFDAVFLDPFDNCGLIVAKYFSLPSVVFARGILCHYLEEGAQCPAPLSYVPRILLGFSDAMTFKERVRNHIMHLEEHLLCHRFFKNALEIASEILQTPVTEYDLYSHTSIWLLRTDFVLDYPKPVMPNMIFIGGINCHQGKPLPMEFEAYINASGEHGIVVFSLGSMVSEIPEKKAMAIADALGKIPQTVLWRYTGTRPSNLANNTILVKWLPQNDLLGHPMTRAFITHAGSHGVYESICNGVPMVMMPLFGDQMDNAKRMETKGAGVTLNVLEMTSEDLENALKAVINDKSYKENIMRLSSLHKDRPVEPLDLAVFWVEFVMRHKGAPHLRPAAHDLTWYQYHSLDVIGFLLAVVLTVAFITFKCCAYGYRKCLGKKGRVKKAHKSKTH
In short: as §1

[17] = biological target: CYP2C8 (Homo sapiens, UniProt P10632); assay: Inhibition of CYP2C8; assay type: biochemical; conditions: PI-103 1, 10 and 100 μM
CYP2C8, sequence (P10632 whole entry): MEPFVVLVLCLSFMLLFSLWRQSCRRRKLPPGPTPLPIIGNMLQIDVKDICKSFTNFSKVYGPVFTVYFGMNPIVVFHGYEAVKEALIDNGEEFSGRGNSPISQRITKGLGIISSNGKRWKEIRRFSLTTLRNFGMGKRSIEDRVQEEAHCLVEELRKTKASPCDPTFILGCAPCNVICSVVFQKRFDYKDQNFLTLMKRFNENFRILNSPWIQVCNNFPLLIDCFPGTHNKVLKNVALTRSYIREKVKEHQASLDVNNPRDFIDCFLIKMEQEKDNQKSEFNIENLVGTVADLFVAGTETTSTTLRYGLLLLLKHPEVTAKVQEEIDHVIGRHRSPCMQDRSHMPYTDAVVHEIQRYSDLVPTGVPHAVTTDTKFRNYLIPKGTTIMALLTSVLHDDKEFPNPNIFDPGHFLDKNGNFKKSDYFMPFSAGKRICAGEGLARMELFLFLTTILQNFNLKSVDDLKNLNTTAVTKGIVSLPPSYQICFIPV
In short: as §2

[18] = test system: p110α; conditions: cited from earlier work
[19] = biological target: UGT2B4 (Homo sapiens, UniProt P06133); assay: Inhibition of UGT2B4; assay type: biochemical; conditions: PI-103 1, 10 and 100 μM
In short: as §1

UGT1A8, sequence (Q9HAW9 26-530): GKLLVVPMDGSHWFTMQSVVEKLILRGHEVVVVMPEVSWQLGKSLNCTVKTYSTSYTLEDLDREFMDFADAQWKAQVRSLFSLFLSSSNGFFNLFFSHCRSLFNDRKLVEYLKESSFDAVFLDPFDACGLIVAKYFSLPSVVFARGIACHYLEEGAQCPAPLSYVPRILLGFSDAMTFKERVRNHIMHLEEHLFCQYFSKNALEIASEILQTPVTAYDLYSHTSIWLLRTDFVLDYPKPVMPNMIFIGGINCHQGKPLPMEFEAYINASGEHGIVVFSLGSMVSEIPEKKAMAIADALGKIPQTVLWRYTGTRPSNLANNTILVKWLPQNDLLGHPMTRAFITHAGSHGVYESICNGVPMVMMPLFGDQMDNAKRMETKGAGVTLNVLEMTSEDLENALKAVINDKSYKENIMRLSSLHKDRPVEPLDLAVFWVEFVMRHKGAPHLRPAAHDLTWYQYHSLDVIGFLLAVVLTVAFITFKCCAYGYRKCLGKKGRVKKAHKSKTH

For Oc1cccc(-c2nc(N3CCOCC3)c3oc4ncccc4c3n2)c1 [PI-103], the inhibitory effect [1] is given as “negligible”, the IC50 [2] is given as 150 nM and the inhibitory effect [3] is given as “negligible”. The IC50 [4] was 330 ± 40 nM, the Ki [4] was 250 ± 10 nM and the residual activity ([4]; CYP2E1, 100 μM PI-103) was 13.69 % of the negative control. For the same compound, the Type of inhibition ([4]; CYP2E1, chlorzoxazone) was “Noncompetitive”, the IC50 [5] was 1160 ± 150 nM and the Ki [5] was 560 ± 120 nM. For the same compound, the residual activity ([5]; CYP2C9, 100 μM PI-103) was 14.22 % of the negative control, the Type of inhibition ([5]; CYP2C9, tolbutamide) was “Mixed-type” and the α ([5]; CYP2C9, tolbutamide, mixed-type model (selected)) was 2.45 ± 0.94. For the same compound, the IC50 [6] was […], the IC50 [7] was 168000 ± 15300 nM and the inhibitory effect [8] was “negligible or weak”. For the same compound, the inhibitory effect [9] was “negligible or weak”, the IC50 [10] was 16800 ± 1760 nM and the residual activity ([10]; CYP1A1, 100 μM PI-103) was 21.39 % of the negative control. For the same compound, the “reduction in fraction of metabolized (fmet) PI-103” value [11] was 27.6%, the IC50 [12] was 6250 ± 840 nM and the Ki [12] was 5640 ± 600 nM. The Type of inhibition ([12]; UGT1A7, 4-MU) was “Noncompetitive”, the “impact on normal hematopoietic progenitors” value [13] was “little impact” and the inhibitory effect [14] was “negligible”. For the same compound, the inhibitory effect [15] was “negligible or weak”, the IC50 [16] was 16600 ± 1290 nM and the inhibitory effect [17] was “negligible or weak”. The IC50 [18] was […] and the inhibitory effect [19] was “negligible”.
